tested on: HEp-2 viability, luminescence (CellTiter-Glo); experiment: viability of uninfected HEp-2 host cells – cell-based, synthesized compounds, set 10, cytotoxicity control for RSV antiviral project, dose response (AID 504825)
Method in brief: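 Controls: Cell-only wells, 100% reference | Assay system: Uninfected HEp-2 human cells, compound cytotoxicity | Input: 10,595 HEp-2 cells per well | Measured by: CellTiter-Glo luminescence | Repeats: Triplicate | Buffer or medium: DMEM/F12 | Schedule: 6 d compound exposure, 37 °C | Evaluation: % viability and CC50, 4-parameter fit | Dosing: 8-point twofold dilution series, 0.5% DMSO final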

Compound	CC50
COc1ccc(C)c(NC(=O)[C@@H]2CCCN2S(=O)(=O)c2cccc3cccnc23)c1	47.7 µM
Cc1ccc(NC(=O)[C@@H]2CCCN2S(=O)(=O)c2cccc3cccnc23)c(C)c1	29 µM
Cc1cc(NC(=O)[C@@H]2CCCN2S(=O)(=O)c2cccc3cccnc23)n(C(C)(C)C)n1	55.1 µM

— PubChem BioAssay AID504825 (Southern Research Specialized Biocontainment Screening …, 2011)
